This passage reports IC50 and EC50 results from ChEMBL document CHEMBL1143168, “Conformational preferences of natural and C3-modified epothilones in aqueous solution” (J Med Chem, 2008).

Experiment [1] has as its system MCF7. As to the kind of experiment: Antiproliferative activity against human MCF7 cells after 72 hrs by methylene blue staining. The class given is functional, cell-based. The settings on record: MCF7, 72 h. Put shortly: (§1)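 Human cancer cell lines exposed to compound for 72 h. Cells then fixed and total protein quantified by methylene blue staining. IC50 taken as concentration giving 50% growth inhibition.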

Experiment [2] can be described thus: Induction of pig brain alpha-beta-tubulin polymerization. Set-up: species or system Sus scrofa. Put shortly:
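Porcine brain tubulin at 10 µM. Polymerization followed by turbidity at 340 nm until a stable A340 plateau (equilibrium between soluble and polymerized tubulin). EC50 is the concentration inducing 50% of the maximum achievable polymerization. The maximum is the plateau beyond which higher compound concentration gives no further A340 increase.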

Experiment [3] can be described thus: Antiproliferative activity against human PC3M cells after 72 hrs by methylene blue staining. The class given is functional, cell-based. The following applies: PC-3M. Put shortly:
as §1

The subject of experiment [4] is HCT-116. Nature of the experiment: Antiproliferative activity against human HCT116 cells after 72 hrs by methylene blue staining. The format is functional, cell-based. The settings on record: HCT-116, 72 h. Put shortly:
as §1

A word on the IC50: it is the midpoint of a concentration-inhibition curve. Higher therefore signals weaker potency. In general, EC50 refers to the concentration that produces a half-maximal response. The low end stands for higher potency in that assay, the high end for lower potency in that assay. With `C/C(=C\c1csc(C)n1)[C@@H]1C[C@@H]2O[C@@H]2CCC[C@H](C)[C@H](O)[C@@H](C)C(=O)C(C)(C)CCC(=O)O1` [3-DEOXY-EPO A], the IC50 stood at 58.4 nM in experiment [1], 79 nM in experiment [3] and 84.4 nM in experiment [4]. Besides, the 50% effective concentration (EC50) in experiment [2] is 5600 nM.
For `C/C(=C\c1csc(C)n1)[C@@H]1C[C@@H]2O[C@@H]2CCC[C@H](C)[C@H](O)[C@@H](C)C(=O)C(C)(C)/C=C/C(=O)O1` [3-DEOXY-2,3-DIDEHYDRO-EPO A] the same measures were 8.7 nM, 24.8 nM, 16.2 nM and 4800 nM.
In the case of `C/C(=C\c1csc(C)n1)[C@@H]1C[C@@H]2O[C@@H]2CCC[C@H](C)[C@H](O)[C@@H](C)C(=O)C(C)(C)[C@@H](O)CC(=O)O1` [EPOTHILONE A], the concentration for half-maximal inhibition (IC50) in experiment [1] stood at 2.9 nM; in experiment [3] it was 6.4 nM; in experiment [4] it was 2.8 nM. In experiment [2], the concentration giving a half-maximal response (EC50) turned out to be 4600 nM.
